Results published in ChEMBL document CHEMBL5653631, “A Potent and Selective ULK1 Inhibitor Suppresses Autophagy and Sensitizes Cancer Cells to Nutrient Stress” (iScience, 2018).
One block for each molecule: values may come before it.

Experiments:
[1] = biological target: Fibroblast growth factor receptor 3 (Homo sapiens) (UniProt P22607); experiment: Inhibition of human recombinant FGFR3 at 500 nM related to control ULK1
[2] = biological target: T1, Discoidin domain-containing receptor 2 (Homo sapiens) (UniProt Q16832); experiment: Inhibition of human recombinant DDR2 at 500 nM related to control ULK1
T1 sequence (whole entry): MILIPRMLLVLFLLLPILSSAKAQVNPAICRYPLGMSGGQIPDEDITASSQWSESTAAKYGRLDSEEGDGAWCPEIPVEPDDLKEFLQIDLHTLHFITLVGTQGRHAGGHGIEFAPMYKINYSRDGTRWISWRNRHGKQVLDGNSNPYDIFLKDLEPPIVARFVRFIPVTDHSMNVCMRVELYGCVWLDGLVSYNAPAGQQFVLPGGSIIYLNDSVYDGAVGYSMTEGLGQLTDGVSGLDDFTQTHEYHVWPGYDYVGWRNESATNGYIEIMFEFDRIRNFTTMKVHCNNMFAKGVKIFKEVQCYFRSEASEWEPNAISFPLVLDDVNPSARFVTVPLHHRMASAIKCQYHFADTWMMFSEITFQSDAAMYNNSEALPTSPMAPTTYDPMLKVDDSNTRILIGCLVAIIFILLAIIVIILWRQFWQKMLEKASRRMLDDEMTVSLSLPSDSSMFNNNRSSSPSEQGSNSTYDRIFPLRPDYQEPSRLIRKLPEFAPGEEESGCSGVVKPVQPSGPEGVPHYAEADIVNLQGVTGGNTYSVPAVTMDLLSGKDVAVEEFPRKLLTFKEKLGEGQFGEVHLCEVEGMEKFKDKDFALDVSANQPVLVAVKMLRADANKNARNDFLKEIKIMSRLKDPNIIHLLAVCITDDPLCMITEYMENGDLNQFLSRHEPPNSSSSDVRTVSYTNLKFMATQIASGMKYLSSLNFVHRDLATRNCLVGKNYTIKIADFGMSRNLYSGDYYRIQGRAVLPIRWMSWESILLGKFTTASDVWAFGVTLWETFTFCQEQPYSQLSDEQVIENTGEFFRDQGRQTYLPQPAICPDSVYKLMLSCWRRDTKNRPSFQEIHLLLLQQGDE

[3] = biological target: Serine/threonine-protein kinase pim-3 (Homo sapiens) (UniProt Q86V86); experiment: Inhibition of human recombinant PIM3 at 15 nM in presence of ATP by radiometric assay relative to control
[4] = biological target: Casein kinase I isoform gamma-1 (Homo sapiens) (UniProt Q9HCP0); experiment: Inhibition of human recombinant CK1g1 at 15 nM related to control ULK1
Casein kinase I isoform gamma-1 (Homo sapiens), sequence (Q9HCP0 whole entry, looked up, canonical isoform): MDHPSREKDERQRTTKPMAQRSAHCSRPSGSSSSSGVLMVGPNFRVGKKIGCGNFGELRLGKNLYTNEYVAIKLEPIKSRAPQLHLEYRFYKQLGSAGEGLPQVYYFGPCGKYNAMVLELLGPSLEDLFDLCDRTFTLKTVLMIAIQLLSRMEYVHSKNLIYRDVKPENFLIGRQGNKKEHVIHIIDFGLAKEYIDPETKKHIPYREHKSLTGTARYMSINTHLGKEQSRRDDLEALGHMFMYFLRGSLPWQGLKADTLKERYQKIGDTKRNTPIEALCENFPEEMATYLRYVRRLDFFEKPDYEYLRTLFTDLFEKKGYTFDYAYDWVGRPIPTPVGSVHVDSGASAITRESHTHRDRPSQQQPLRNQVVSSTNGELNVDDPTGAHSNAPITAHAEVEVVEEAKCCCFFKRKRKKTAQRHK

[5] = biological target: T2, Aurora kinase C (Homo sapiens) (UniProt Q9UQB9); experiment: Inhibition of human recombinant AurC at 15 nM in presence of ATP by radiometric assay relative to control
T2 sequence (whole entry): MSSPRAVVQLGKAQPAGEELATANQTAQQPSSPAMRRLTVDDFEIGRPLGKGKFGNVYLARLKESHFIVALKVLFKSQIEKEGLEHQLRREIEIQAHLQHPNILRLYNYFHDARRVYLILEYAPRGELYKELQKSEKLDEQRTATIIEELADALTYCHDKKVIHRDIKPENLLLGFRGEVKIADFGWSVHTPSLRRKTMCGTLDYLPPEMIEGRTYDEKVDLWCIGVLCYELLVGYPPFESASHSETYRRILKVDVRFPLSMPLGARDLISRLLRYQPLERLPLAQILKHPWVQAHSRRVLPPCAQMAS
How it was run: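 Part of a radiometric in vitro activity panel of 327 recombinant human kinases. Each kinase was tested in duplicate at one inhibitor concentration. Activity remaining was expressed as a percentage of the vehicle control, and percent inhibition was taken as 100 minus that value.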

[6] = biological target: T3, cGMP-dependent protein kinase 1 (Homo sapiens) (UniProt Q13976); experiment: Inhibition of human recombinant PKG1 at 15 nM related to control ULK1
T3 sequence (whole entry): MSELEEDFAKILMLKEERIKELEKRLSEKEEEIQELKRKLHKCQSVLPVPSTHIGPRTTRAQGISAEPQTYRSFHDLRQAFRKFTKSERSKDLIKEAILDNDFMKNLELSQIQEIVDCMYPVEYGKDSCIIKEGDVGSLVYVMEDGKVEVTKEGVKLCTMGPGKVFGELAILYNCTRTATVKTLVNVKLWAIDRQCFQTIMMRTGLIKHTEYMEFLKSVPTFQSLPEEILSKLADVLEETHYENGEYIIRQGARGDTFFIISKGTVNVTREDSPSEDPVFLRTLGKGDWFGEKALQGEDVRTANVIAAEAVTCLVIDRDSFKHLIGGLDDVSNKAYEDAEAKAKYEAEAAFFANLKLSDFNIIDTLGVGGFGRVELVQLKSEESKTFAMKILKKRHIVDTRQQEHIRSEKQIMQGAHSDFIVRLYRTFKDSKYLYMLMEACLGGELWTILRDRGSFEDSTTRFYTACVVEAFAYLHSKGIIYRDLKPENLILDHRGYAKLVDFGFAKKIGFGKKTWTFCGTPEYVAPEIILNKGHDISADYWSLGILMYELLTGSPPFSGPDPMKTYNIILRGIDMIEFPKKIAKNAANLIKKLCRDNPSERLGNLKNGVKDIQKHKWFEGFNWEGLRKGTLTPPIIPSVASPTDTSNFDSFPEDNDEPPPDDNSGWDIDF

Homo sapiens = organism: Homo sapiens; experiment: Inhibition of human recombinant ABL at 40 nM related to control ULK1
How it was run: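 Radiometric activity assays in a panel of 327 human recombinant kinases, each run in duplicate at one inhibitor concentration. Activity remaining is expressed as percent of vehicle control, and percent inhibition is calculated as 100% minus percent activity remaining.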

[7] = biological target: SRSF protein kinase 1 (Homo sapiens) (UniProt Q96SB4); experiment: Inhibition of human recombinant SRPK1 at 40 nM in presence of ATP by radiometric assay relative to control
SRSF protein kinase 1 (Homo sapiens), sequence (Q96SB4 whole entry, canonical isoform): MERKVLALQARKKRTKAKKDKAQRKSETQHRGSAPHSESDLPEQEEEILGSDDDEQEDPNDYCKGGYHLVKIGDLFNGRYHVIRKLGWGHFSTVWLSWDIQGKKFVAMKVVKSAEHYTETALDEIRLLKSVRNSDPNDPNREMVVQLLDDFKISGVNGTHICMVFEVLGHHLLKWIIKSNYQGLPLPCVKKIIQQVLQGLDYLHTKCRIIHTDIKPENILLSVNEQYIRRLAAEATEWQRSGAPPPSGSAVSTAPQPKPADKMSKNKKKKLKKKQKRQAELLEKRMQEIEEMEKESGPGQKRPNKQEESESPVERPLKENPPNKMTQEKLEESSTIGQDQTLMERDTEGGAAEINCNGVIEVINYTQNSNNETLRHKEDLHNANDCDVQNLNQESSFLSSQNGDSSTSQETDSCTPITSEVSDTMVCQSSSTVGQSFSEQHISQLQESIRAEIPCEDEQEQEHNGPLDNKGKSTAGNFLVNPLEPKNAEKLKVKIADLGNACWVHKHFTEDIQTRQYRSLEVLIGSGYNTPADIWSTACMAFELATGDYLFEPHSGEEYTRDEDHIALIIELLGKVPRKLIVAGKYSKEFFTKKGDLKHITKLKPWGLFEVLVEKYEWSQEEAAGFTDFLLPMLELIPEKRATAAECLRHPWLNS

[8] = biological target: T4, Phosphorylase b kinase gamma catalytic chain, liver/testis isoform (Homo sapiens) (UniProt P15735); experiment: Inhibition of human recombinant PHKg2 at 40 nM related to control ULK1
T4 sequence (whole entry): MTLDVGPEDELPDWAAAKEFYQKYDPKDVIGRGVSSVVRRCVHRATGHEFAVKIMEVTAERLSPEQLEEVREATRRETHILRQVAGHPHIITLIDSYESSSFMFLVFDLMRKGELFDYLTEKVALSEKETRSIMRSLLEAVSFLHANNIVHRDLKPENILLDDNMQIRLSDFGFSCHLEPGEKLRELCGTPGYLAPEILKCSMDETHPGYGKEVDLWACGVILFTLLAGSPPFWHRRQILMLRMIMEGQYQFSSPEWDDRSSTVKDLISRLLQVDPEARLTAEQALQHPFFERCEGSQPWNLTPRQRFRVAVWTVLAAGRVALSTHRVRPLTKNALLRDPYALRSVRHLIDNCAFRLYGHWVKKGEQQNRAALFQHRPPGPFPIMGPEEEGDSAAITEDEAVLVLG

[9] = biological target: LIM domain kinase 1 (Homo sapiens) (UniProt P53667); experiment: Inhibition of human recombinant LIMK1 at 40 nM in presence of ATP by radiometric assay relative to control
LIM domain kinase 1 (Homo sapiens), sequence (P53667 whole entry, looked up, the tested form may be a part): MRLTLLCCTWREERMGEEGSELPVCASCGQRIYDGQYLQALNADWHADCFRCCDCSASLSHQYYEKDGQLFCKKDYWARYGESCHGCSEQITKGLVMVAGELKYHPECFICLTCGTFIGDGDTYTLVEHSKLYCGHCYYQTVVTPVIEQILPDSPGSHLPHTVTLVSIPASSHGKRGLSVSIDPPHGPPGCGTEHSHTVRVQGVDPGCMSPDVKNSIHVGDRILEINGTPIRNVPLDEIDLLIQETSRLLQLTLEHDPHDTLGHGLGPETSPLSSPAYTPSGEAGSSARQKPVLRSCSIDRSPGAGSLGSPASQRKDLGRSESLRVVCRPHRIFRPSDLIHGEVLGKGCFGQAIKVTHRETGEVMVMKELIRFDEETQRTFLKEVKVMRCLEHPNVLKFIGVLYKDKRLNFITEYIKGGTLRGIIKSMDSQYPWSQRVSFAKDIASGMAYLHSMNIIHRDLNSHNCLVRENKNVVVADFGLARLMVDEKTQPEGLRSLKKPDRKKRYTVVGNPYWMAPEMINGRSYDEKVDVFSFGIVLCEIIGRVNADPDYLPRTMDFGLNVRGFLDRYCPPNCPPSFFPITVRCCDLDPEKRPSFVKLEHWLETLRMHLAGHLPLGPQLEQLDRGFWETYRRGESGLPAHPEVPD

Fibroblast growth factor receptor 3 (Homo sapiens), sequence (P22607 23-806 limits assumed): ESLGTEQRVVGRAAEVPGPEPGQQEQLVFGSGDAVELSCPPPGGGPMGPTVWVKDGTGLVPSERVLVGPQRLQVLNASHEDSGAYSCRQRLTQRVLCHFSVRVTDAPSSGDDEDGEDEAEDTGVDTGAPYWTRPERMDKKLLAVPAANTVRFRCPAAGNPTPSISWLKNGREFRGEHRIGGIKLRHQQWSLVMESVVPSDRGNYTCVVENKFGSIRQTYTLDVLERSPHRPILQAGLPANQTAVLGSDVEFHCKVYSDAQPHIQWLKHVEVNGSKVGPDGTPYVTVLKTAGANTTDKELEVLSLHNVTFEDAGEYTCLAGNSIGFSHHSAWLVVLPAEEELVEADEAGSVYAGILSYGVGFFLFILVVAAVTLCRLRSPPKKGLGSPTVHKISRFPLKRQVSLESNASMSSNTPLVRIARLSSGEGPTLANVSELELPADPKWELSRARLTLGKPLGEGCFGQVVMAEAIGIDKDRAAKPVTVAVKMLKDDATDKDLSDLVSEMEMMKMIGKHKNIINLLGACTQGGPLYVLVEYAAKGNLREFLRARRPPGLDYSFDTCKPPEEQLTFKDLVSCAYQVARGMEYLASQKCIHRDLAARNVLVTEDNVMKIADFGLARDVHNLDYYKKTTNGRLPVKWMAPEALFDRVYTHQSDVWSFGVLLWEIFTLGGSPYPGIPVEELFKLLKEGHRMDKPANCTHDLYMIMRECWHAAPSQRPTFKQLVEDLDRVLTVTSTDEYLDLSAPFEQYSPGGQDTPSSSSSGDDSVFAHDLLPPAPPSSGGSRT

fold change (FC) [1]: 0.57 | fold change (FC) [2]: 0
SMILES: CNC(=O)c1ccccc1Oc1nc(Nc2cc(OC)c(OC)c(OC)c2)ncc1Br

inhibition [3]: 2% | fold change (FC) [4]: 0 | inhibition [5]: 8% | fold change (FC) [6]: 0
SMILES: CC(C)[C@H](NC(=O)c1cc(-c2cnn3cc(-c4ccc(OCCN5CCCCC5)cc4)cnc23)cs1)C(F)(F)F

fold change (FC) (Homo sapiens): 0.16 | inhibition [7]: 10% | fold change (FC) [8]: 0 | inhibition [9]: 15%
SMILES: O=C(N[C@@H](C1CC1)C(F)(F)F)c1cc(-c2cnn3cc(-c4ccc(F)cc4)cnc23)cs1
